Screens deposited in PubChem BioAssay by The Scripps Research Institute Molecular Screening Center.
PAFAH1B2 inh = PAFAH1B2 enzyme inhibitors, primary screen, biochemical, fluorescence polarization, human. Platelet-activating factor acetylhydrolase IB subunit alpha2 (Homo sapiens), P68402. recombinant PAFAH1B2, FP-rhodamine activity probe. inhibition, % at 3.39 µM. actives 1.2% (n = 340,000). AID 492953, 2010;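 active = inhibition above the mean of all tested compounds plus 3 SD, cut at about 24% in these data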;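 also: 0% = enzyme with DMSO and 100% = wells lacking PAFAH1B2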
pPAFAH FP inh = pPAFAH enzyme inhibitors, primary screen, biochemical, fluorescence polarization, human | recombinant pPAFAH, FP-rhodamine probe fluorescence polarization | inhibition, % at 3.39 µM | AID 463082, 2010 | Platelet-activating factor acetylhydrolase (Homo sapiens), Q13093 | actives 1.5% (n = 330,000);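 active = inhibition above the mean inhibition across the screen plus 3 SD, cut at about 25% in these data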;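 also: inhibitors block binding of the rhodamine activity-based probe so polarization drops; 0% = enzyme with DMSO and 100% = wells lacking pPAFAH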
Target sequence (Q13093 whole entry, looked up): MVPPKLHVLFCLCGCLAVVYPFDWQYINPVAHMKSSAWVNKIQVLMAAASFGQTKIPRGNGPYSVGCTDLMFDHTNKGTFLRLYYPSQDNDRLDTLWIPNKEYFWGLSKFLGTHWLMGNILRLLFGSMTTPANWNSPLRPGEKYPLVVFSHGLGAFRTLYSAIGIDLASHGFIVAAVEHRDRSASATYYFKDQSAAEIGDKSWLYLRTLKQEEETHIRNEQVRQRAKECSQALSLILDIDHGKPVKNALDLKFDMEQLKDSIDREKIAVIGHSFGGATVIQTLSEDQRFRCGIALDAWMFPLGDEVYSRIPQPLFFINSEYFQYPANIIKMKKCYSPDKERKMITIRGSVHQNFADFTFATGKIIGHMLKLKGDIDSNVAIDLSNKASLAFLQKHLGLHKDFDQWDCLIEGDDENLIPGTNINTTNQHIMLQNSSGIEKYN
PAFAH1B3 FP inh = PAFAH1B3 enzyme inhibitors, primary screen, biochemical, fluorescence polarization, human | Platelet-activating factor acetylhydrolase IB subunit alpha1 (Homo sapiens), Q15102 | recombinant PAFAH1B3, FP-rhodamine probe | inhibition, % at 3.39 µM | actives 0.28% (n = 340,000);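 active = inhibition above the screen-wide average of all tested compounds plus 3 SD, cut at about 25% in these data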;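 also: 0% = enzyme with DMSO only and 100% = wells lacking PAFAH1B3 protein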
PAFAH2 inh = PAFAH2 enzyme inhibitors, primary screen, biochemical, fluorescence polarization, human | Platelet-activating factor acetylhydrolase 2, cytoplasmic (Homo sapiens), Q99487 | actives 0.99% (n = 340,000) | recombinant PAFAH2, FP-rhodamine activity probe | AID 492956, 2010 | inhibition, % at 3.39 µM;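 active = inhibition above the mean over all tested compounds plus 3 SD, cut at about 30% in these data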;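 also: inhibitors block probe labeling of enzyme so polarization drops; 0% = enzyme with DMSO and 100% = wells lacking PAFAH2 protein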
mABHD4 FP = ABHD4 inhibitors, primary screen, biochemical, fluorescence polarization, mouse; actives 0.54% (n = 370,000); AID 720543, 2013; inhibition, % at 8.92 µM; purified mABHD4, FP-Rh probe fluorescence polarization;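 active = inhibition exceeding the mean over every tested compound plus 3 SD, cut at about 30% in these data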;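 also: 0% = plate median of compound wells and 100% = S159A mutant with DMSO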
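Assay system: mABHD4 protein; medium: HEPES pH 7.0, NaCl, Pluronic buffer; dosing: 8.92 µM, single dose; schedule: 45 min + 60 min at 25 °C; signal: FP readout, ex 525 nm / em 598 nm; read-out: normalized percent inhibition of probe labeling; repeats: single replicate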
HTRA1 inhibitor = HTRA1 serine protease inhibitors, primary screen, biochemical, fluorescence polarization, HTS; actives 0.5% (n = 340,000); inhibition, % at 5.96 µM; Q92743; AID 504803, 2011; recombinant HTRA1, FP-rhodamine activity-based probe; in the data active = inhibition above about 36%;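 also: 0% = enzyme with DMSO and 100% = wells lacking enzyme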
Active calls of the source: *; . = no result given. Rows were chosen to be rich in hits. Some 2.8% of all compounds tested hit in one or more screens of this group.

SMILES	PAFAH1B2 inh	pPAFAH FP inh	PAFAH1B3 FP inh	PAFAH2 inh	mABHD4 FP	HTRA1 inhibitor
CCOC(=O)/C=C/C(=O)OCC(=O)Nc1ccc(C)cc1	.	2	.	.	1	.
O=C(CCC(=O)N1CCSc2ccccc21)NCc1ccc(Cl)cc1	25*	0	-3	9	-3	1
Clc1ccc(SCc2cc(-c3ccccc3)no2)cc1	42*	-1	4	1	-16	-7
CCOC(=O)C1CCCN(CC(=O)Nc2nccs2)C1 (configuration not stated)	2	28*	5	2	7	-6
CCN(CC(=O)NCc1ccc(Cl)cc1)C(=O)CSc1ccc(Br)cc1	26*	9	3	11	-5	-13
CC1(C)CC(=O)C(C=Nc2ccc(O)c(N=CC3=C(O)CC(C)(C)CC3=O)c2)=C(O)C1	1	33*	9	55*	7	20
CCOc1cc2c(C#N)c(N3CCCC3)nc(N)c2c(N)n1	4	1	10	-4	-1	6
CC(C)CC(=O)O/N=C1\C(=O)N(Cc2ccc(Cl)cc2)c2ccc([N+](=O)[O-])cc21	.	35*	.	.	.	.
Cc1ccc(C(=O)O/N=C(\N)Cc2cccs2)c(Cl)c1	5	12	1	35*	.	-10
CCOC(=O)[C@]12CCCC3=C1N(CCC3)C(=O)[C@@H](CC(=O)NCCCN1CCCC1=O)C2	.	.	.	.	3	.
COC(=O)c1cc(-c2ccc(Oc3ccccc3)cc2)c(=O)n2c1CCC2	.	.	.	.	-6	.
CCOC(=O)[C@@]12CCCC=C1N(CCc1ccc(Cl)cc1)C(=O)[C@H]2CC(=O)NCCCCc1ccccc1	.	.	.	.	-8	.
O=C(CSc1ccccc1)NCC1(N2CCCCC2)CCCCC1	-2	34*	5	0	-8	-6
CCCC[C@@H]1C=C(C(=O)O)[C@H](c2ccc(Cl)c(Cl)c2)N1S(=O)(=O)c1ccc(C)cc1	26*	-1	9	2	-19	-66
Clc1ccc(OCCn2ccnc2)c(Cl)c1	-7	1	1	10	4	-5
O=C(NCC1CCCO1)c1cccc2c1C(=O)c1ccc(N3CCC(Cc4ccccc4)CC3)cc1S2(=O)=O (configuration not stated)	-9	33*	-1	-14	.	-37
CCN(CC)c1ccc(NC(=O)CSc2nc(C3CC3)nc3ccccc23)cc1C	4	31*	7	7	4	5
O=C1CSC(=S)N1c1ccc(F)c(Cl)c1	-5	-2	-11	-9	7	-15
Cc1ccc(S(=O)(=O)c2nc(S(=O)(=O)c3ccc(C)cc3)c(N3CCN(CCO)CC3)s2)cc1	3	26*	3	0	-15	-12
Cc1ccc(S(=O)(=O)N2[C@@H](c3ccc(Cl)cc3)C(C(=O)O)=C[C@H]2C(C)(C)C)cc1	51*	1	3	-2	1	-11
Cc1ccc(S(=O)(=O)N2CCOCC2)cc1NC(=O)COC(=O)c1cccnc1Cl	5	9	-1	16	-11	9
COC(=O)C1CN(Cc2ccc(OC)cc2)CCS(=O)(=O)N1Cc1ccccc1 (configuration not stated)	.	.	.	.	6	.
CC1CCN(S(=O)(=O)c2ccc(NC(=O)Cc3cccs3)cc2)CC1	31*	13	-1	2	-21	-20
COc1ccc(-c2cc(=O)oc3cc(OC(=O)C4CCCCC4)ccc23)cc1	1	-2	-12	-10	-6	-18
